Results reported in ChEMBL document CHEMBL1145453, “Abietane diterpenes from Salvia miltiorrhiza inhibit the activation of hypoxia-inducible factor-1” (J Nat Prod, 2007).

What was measured:
[1] = molecular target: T1, Hypoxia inducible factors; HIF-1-alpha, HIF-2-alpha (Homo sapiens, UniProt Q16665+Q99814); assay: Inhibition of HIF1 activation in human Hep3B cells assessed as inhibition of hypoxia-induced luciferase expression after 16 hrs by reporter assay; type: cell-based; details: hep 3b2
Outline: (§1)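 Cells transiently cotransfected with pGL3-HRE-luciferase (six HRE copies from human VEGF gene) plus pRL-CMV, plated at 5 × 10^4 cells/well, grown 48 h, then exposed to varied compound concentrations (up to 20 µM) for 16 h at 1% O2/94% N2/5% CO2, 37 °C. Dual-luciferase read-out, firefly normalized to Renilla; IC50 from mean ± SD of three experiments; 17-DMAG positive control.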

AGS [2] = assay: Viability of human AGS cells under normoxic conditions after 24 hrs by MTT assay; type: functional, cell-based
Outline: (§2)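 Cells seeded 5 × 10^4/well, settled 3 h at 37 °C, then exposed to a concentration range of compound under normoxia or hypoxia (1% O2) for 24 h. MTT (10 µL of 5 mg/mL stock) added for 4 h, formazan dissolved in DMSO, absorbance at 570 nm; LD50 derived, mean ± SD of three experiments.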

[3] = molecular target: T1, Hypoxia inducible factors; HIF-1-alpha, HIF-2-alpha; assay: Inhibition of HIF1 activation in human AGS cells assessed as inhibition of hypoxia-induced luciferase expression after 16 hrs by reporter assay; type: cell-based; outline: as §1
[4] = Viability of human Hep3B cells under normoxic conditions after 24 hrs by MTT assay; type: functional, cell-based, Hep 3B2; outline: as §2
AGS [5] = assay: Viability of human AGS cells under hypoxic conditions after 24 hrs by MTT assay; type: functional, cell-based; outline: as §2
[6] = Viability of human Hep3B cells under hypoxic conditions after 24 hrs by MTT assay; type: functional, cell-based, Hep 3B2; outline: as §2
[7] = Suppression of hypoxia-induced VEGF mRNA expression in Hep3B cells after 1 hr by RT-PCR; type: functional, cell-based; details: Homo sapiens; Hep 3B2; in the assay text read “after 16 hr” for “after 1 hr”
Outline: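 Hep3B cells pretreated 1 h with graded compound concentrations, then held 16 h under hypoxia (1% O2, 94% N2, 5% CO2, 37 °C). Total RNA isolated and VEGF transcript detected by RT-PCR, product identity confirmed by sequencing.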

Hep 3B2 [8] = assay: Inhibition of hypoxia-induced HIF1alpha accumulation in Hep3B cells; type: functional, cell-based; details: Homo sapiens
Outline: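 Hep3B cells plated at 1.5 × 10^5 cells per cm2, grown overnight at 37 °C, exposed to a range of concentrations for 1 h, then held 12 h hypoxic (1% O2, 94% N2, 5% CO2, 37 °C). HIF-1α was measured in total lysates (50 µg) by Western blot after 6% SDS-PAGE with rabbit anti-HIF-1α, with ECL detection. TOPO I served as loading control.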

Hep 3B2 [9] = assay: Inhibition of hypoxia-induced secreted VEGF levels in Hep3B cells after 16 hr by ELISA; details: Homo sapiens

IC50 [1] | IC50 (AGS [2]) | IC50 [3] | IC50 (AGS [5]) | IC50 (Hep 3B2 [9]) | SMILES | IC50 [4] | IC50 [6] | Activity [7] | IC50 (Hep 3B2 [8])
10.6 µM | 21.6 µM | 15.1 µM |  |  | Cc1cccc2c3c(ccc12)C(=O)C(C(C)C)=CC3=O [12-DEOXYTANSHINQUINONE B] | > 50 µM |  |  | 
8.51 µM | > 50 µM | 12.5 µM |  |  | Cc1coc2c1C(=O)C(=O)c1c-2ccc2c(C)cccc12 [TANSHINONE I] | > 50 µM |  |  | 
> 20 µM | > 50 µM | > 20 µM |  |  | Cc1cccc2c3c(ccc12)C(=O)C(=O)C1=C3OC[C@H]1C [DIHYDROISOTANSHINONE II] | > 50 µM |  |  | 
> 20 µM | > 50 µM | > 20 µM |  |  | Cc1cccc2c3c(ccc12)C(=O)C(C(C)CO)=C(O)C3=O (stereo unspecified) [DANSHENXINKUN A] | > 50 µM |  |  | 

Continued, molecule first:

SMILES | IC50 [1] | IC50 (AGS [2]) | IC50 [3] | IC50 (AGS [5]) | IC50 (Hep 3B2 [9]) | IC50 [4] | IC50 [6] | Activity [7] | IC50 (Hep 3B2 [8])
C[C@H](CO)C1=C(O)C(=O)c2c(ccc3c2CCCC3(C)C)C1=O [NEOCRYPTOTANSHINONE] | > 20 µM | > 50 µM | 12.7 µM |  |  | > 50 µM |  |  | 
CC(C)C1=CC(=O)c2c(ccc3c2C=CCC3(C)C)C1=O [SIBIRIQUINONE A] | 0.28 µM | 35.7 µM | 0.34 µM | 21.2 µM | 3.5 µM | > 50 µM | > 50 µM | Dose-dependent effect | 0.4 µM
CO[C@H]1/C=C\C=C(/C)C(=O)NC2=CC(=O)C(NCCN(C)C)=C(C[C@@H](C)C[C@H](OC)[C@H](O)[C@@H](C)/C=C(\C)[C@@H]1OC(N)=O)C2=O [ALVESPIMYCIN] | 0.061 µM |  | 0.036 µM |  |  | > 50 µM |  |  | 
COC(=O)[C@@]1(C)CCCc2c1ccc1c2C(=O)C(=O)c2c(C)coc2-1 [METHYL TANSHINONATE] | 7.34 µM | > 50 µM | 7.48 µM |  |  | > 50 µM |  |  | 
C[C@H]1COC2=C1C(=O)C(=O)c1c2ccc2c1CCCC2(C)C [CRYPTOTANSHINONE] | 1.36 µM | 13.5 µM | 1.58 µM | 10.2 µM |  | > 30 µM | > 30 µM |  | 
Cc1coc2c1C(=O)C(=O)c1c-2ccc2c1CCCC2(C)C [TANSHINONE IIA] | 6.18 µM | 10 µM | 7.53 µM | 6.8 µM |  | > 50 µM | > 50 µM |  | 
CC(C)C1=CC(=O)c2c(ccc3c2CCCC3(C)C)C1=O [SIBIRIQUINONE B] | 3.18 µM | > 50 µM | 3.36 µM | > 50 µM |  | > 50 µM | > 50 µM |  | 
Cc1cccc2c3c(ccc12)C1=C(C(=O)C3=O)[C@@H](C)CO1 [DIHYDROTANSHINONE I] | 2.29 µM | > 50 µM | 2.05 µM | 47.7 µM |  | > 50 µM | > 50 µM |  | 3.2 µM
